# From PubChem BioAssay
# Hits are enriched below; roughly 2.4% of the tested compounds scored in any of these assays.
# MT1-MMP act inh = MT1-MMP (human) activation inhibition; HT1080 RFP-PRO-GFP cells, GFP/RFP ratio fluorescence, overnight; percent of plate control window, DMSO zero; AID 651647; hit rate 0.061% among 360,000; GFP/RFP ratio change, % at 20 µM; P50281;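 active means GFP/RFP ratio change of at least 30% with cell ATP level not reduced by more than half and red fluorescence within 50% of control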
#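 Assay system: HT1080 RFP-PRO-GFP cells | Dosing: 20 µM single dose, 1% DMSO | Incubation: Cells overnight before dosing, compound overnight, 37 °C, 5% CO2 | Evaluation: GFP/RFP fluorescence ratio | Control set: DMSO-only wells and HT1080 RFP-L50D-GFP cell wells as references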
# beta cell repl = inducers of beta-cell replication in MIN6 cells | MIN6 cells proliferation, ATPlite luminescence, 48 h; cells starved in 0.2% serum; 100% = growth in 10% serum | proliferation, % at 10 µM | hit rate 0.29% among 330,000;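 active means compounds whose signal lies at least 3.5 SD above the mean of all wells on their plate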;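 further: 0% = DMSO-treated cells in low-serum medium and 100% = 10% serum control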
# Myeloid diff MLP = myeloid differentiation induction. calls only at 10 µM. AID 624256. hit rate 1% among 360,000. ER-HoxA9 myeloid progenitors, lysozyme-GFP differentiation, flow cytometry;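 active means normalized GFP-positive differentiation at or above the plate's own cutoff, the solvent-only control mean plus 3 SD; inconclusive means no clear call, values can overlap the other calls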;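 further: cells exposed to compound for four days before flow analysis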
# NRP1-CendR mod = NRP-1/CendR interaction modulation; O14786; FAM-RPARPAR peptide binding to NRP-1, fluorescence polarization; inhibition, % at 25 µM; hit rate 0.85% among 360,000; AID 602438;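 active means inhibition or corrected inhibition above about 18%, plus a signal ratio from 0.5 to 1.5, limit read from the data, passing the limit was not always enough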
# SENP1 inh = blocks the human SENP1 SUMO protease catalytic domain | Q9P0U3 | recombinant SENP1 catalytic domain, CyPet-SUMO1-YPet FRET cleavage | inhibition, % at 10 µM | hit rate 0.21% among 360,000 | AID 624204;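 active means inhibition at least 30% at 10 µM, raw YFP signal under a set limit, fluorescence ratio 0.5 to 1.5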;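 further: 0% = enzyme with DMSO and 100% = no enzyme wells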
# Target sequence (Q9P0U3 419-644 limits assumed): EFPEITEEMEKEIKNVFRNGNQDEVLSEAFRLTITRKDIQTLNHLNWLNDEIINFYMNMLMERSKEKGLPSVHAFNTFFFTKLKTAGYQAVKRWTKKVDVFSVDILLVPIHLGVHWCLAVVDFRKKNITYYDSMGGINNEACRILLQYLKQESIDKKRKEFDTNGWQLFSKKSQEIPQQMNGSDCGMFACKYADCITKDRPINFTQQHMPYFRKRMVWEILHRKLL
#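 system = hSENP1 catalytic domain, recombinant | reagent = SFCypet-SUMO1-SFYpet substrate at 25 nM | doses = one dose per compound, 10 µM, 0.5% DMSO | incubation = enzyme reaction for 50 min at room temperature, dark | measured by = FRET, CFP and YFP emission | controls = no-enzyme low, enzyme-DMSO high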
# DAGLB inhibitor = blocks human DAGLB lipase activity; HEK293T DAGLB membrane lysate, EnzChek fluorogenic substrate; inhibition, % at 5.17 µM; hit rate 0.059% among 340,000; AID 504411; in the data active means inhibition above about 34%;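 further: 0% = enzyme with vehicle and 100% = wells lacking enzyme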
# Myeloid diff = myeloid differentiation induction. hit rate 2% among 2,300. shares compounds with Myeloid diff MLP. ER-HoxA9 myeloid progenitors, GFP/Mac1 double-positive flow. calls only;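 active means share of green or green-and-red cells above 9 and 9% in run 1 or 4 and 3% in run 2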
# GFP autofluor = compound fluorescence in myeloid differentiation counter-screen; fluorescence response, % (test concentration not listed); ER-HoxA9 myeloid progenitors, no estrogen, GFP autofluorescence flow cytometry; vehicle wells 0%, positive control 100%; hit rate 7.4% among 2,300; shares compounds with Myeloid diff MLP;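 active means over 5% cells positive for green fluorescent reporter, or over 2% positive for both it and APC stain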;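 further: range taken on the double positive population between DMSO and positive control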
# Starred values were filed as active, the others as inactive; i = inactive; ? = inconclusive; . = no result given; + = active, no number.
SMILES,MT1-MMP act inh,beta cell repl,Myeloid diff MLP,NRP1-CendR mod,SENP1 inh,DAGLB inhibitor,Myeloid diff,GFP autofluor
COc1cccc2sc(N3CCN(C(=O)c4ccc([N+](=O)[O-])o4)CC3)nc12,4.6,-6.3,+,-8.2,2.1,2.5,i,0.0
COc1cccc(NC(=O)CN(C)C(=O)CC2CCCC2)c1,1.2,.,i,-5.9,1.0,-0.7,i,0.3
Cc1cccc(NC(=O)CCN2C(=O)C3C4C=CC(C4)C3C2=O)c1 (stereo unspecified),1.3,-1.8,i,-5.1,0.1,1.6,.,.
Clc1cccc(Cl)c1C1Nc2cccc3cccc(c23)N1,-5.1,-3.8,+,-1.6,7.3,8.2,i,0.3
COc1ccc(S(=O)(=O)N2CCOCC2)cc1NC(=O)c1cc(C)oc1C,-6.7,-0.6,i,-5.1,2.6,-2.1,.,.
Cn1ccc(C(=O)OCC(=O)c2ccccc2)n1,0.1,-1.2,+,-17.7,2.4,0.4,i,0.0
O=C(O)c1ccccc1C(=O)OCC1CCC(=NO)CC1 (stereo unspecified),0.4,.,i,4.2,2.1,-7.2,.,.
CC1Cc2nc(SCC(=O)N3CCCc4ccccc43)n(C)c(=O)c2S1 (stereo unspecified),3.6,0.5,i,-15.1,1.5,-0.5,i,0.9
O=C(CCNC(=O)c1ccc(Br)cc1)Nc1ccccc1N1CCOCC1,-11.2,-2.0,i,13.6,-0.7,2.5,i,0.0
Cc1ccc(-n2nnnc2SCC(=O)Nc2ccc3c(c2)OCCO3)cc1C,6.1,-1.4,i,12.0,1.4,-3.5,.,.
COc1ccc(-n2c(=O)c(CCC(=O)N3CCN(c4ccccc4O)CC3)nc3ccccc32)cc1,-3.4,-3.1,i,-7.7,-1.3,3.3,i,6.7*
CC1SCC(=O)N(CC(=O)NCc2ccccc2)C1=O (stereo unspecified),0.9,-4.2,i,14.5,1.6,-0.4,.,.
Cc1ccc(C)n1NC(=O)c1ccccc1,0.4,.,i,9.2,2.2,1.0,.,.
O=C(CC1SCCNC1=O)Nc1cccc(C(F)(F)F)c1 (stereo unspecified),1.2,-3.5,+,-1.3,1.2,-3.4,i,0.0
O=C(c1cccs1)N1C[C@@H](n2cc(-c3ccc(F)cc3)nn2)[C@H](O)C[C@@H]1c1ccc(Cl)cc1,0.1,.,i,6.7,4.3,-2.3,i,0.7
COc1ccc(NC(C)=O)c(C)c1,0.5,-0.5,i,-6.5,1.6,0.3,.,.
CC(=O)C1CCC2C3CC(C)=C4CC(O)CCC4(C)C3CCC12C (stereo unspecified),0.8,.,i,-8.3,-6.9,-4.3,.,.
O=C(O)c1ccccc1N/N=C/c1c(Sc2nnnn2-c2ccccc2)nc2ccccn2c1=O,-14.9,-3.6,+,-165.3,70.7*,3.3,+,1.9
Cc1cc(C(=O)NP(=O)(N2CC(C)OC(C)C2)N2CC(C)OC(C)C2)c(C)n1C1CC1 (stereo unspecified),-0.6,2.7,i,-12.3,-5.0,0.6,.,.
Cc1cc(C(=O)NC2CCCc3c2cnn3-c2cccc(C)c2C)n(C)n1 (stereo unspecified),6.3,-7.3,+,-7.1,-2.4,2.6,i,0.0
O=c1[nH]c2ccccc2n1CCC1CCCCC1,3.8,0.3,i,22.2,3.3,1.4,.,.
NC(=S)Nc1cccc2cc3ccccc3cc12,-47.4,-6.1,+,69.3,-33.4,-0.5,i,13.6*
CN=C1SC(CC(=O)Nc2cccc(C(F)(F)F)c2)C(=O)N1C (stereo unspecified),-3.3,-2.5,i,-21.5,-1.4,0.1,i,0.0
COc1ccc(C2=Nc3cccc4cccc(c34)N2)cc1,13.8,-3.9,i,0.5,-10.2,21.7,.,.
COc1ccccc1C(c1nnnn1Cc1ccco1)N1CCN(c2cccc(C)c2C)CC1 (stereo unspecified),-21.2,-5.3,i,6.0,-1.5,-20.9,i,0.0
SMILES,MT1-MMP act inh,beta cell repl,Myeloid diff MLP,NRP1-CendR mod,SENP1 inh,DAGLB inhibitor,Myeloid diff,GFP autofluor
Cc1cc([N+](=O)[O-])ccc1NCc1cccc2ccccc12,-2.9,-3.1,i,13.8,-3.1,-3.5,.,.
Cn1c(=O)c2cc(NC(=S)NC3CC3)ccc2n1C/C=C/c1ccccc1,-0.1,.,+,-3.6,-0.6,.,i,0.0
CCOC(=O)c1ccc(-c2ccc(N3C(c4cccc(OC)c4)=Cc4ccc(F)cc4C3CC(C)=O)cc2)cc1F (stereo unspecified),-3.7,.,i,-15.2,-24.5,.,.,.
O=C(NCc1ccncc1)c1nc(-c2ccc(C(F)(F)F)cc2)no1,-1.7,-4.4,i,-9.3,1.3,-2.0,.,.
NNc1nc2c(F)cc(F)cc2s1,4.4,0.4,+,-0.8,1.7,-0.1,i,0.0
CCCCn1c(NC(=O)c2ccc(Br)o2)c(S(=O)(=O)c2ccccc2)c2nc3ccccc3nc21,-19.5,-5.5,i,-24.7,-28.6,5.2,.,.
O=C(NCc1ccccn1)[C@@H]1CCCN1C(=O)[C@@H]1CCCN1C(=O)c1cccc(Cl)c1,6.4,.,i,0.1,1.6,.,i,0.0
O=C(CSc1nc2c(c(C(F)(F)F)n1)CCc1ccccc1-2)NCc1ccco1,-9.3,-3.7,i,3.3,-1.1,-2.8,.,.
C/C(=N/Nc1ccc([N+](=O)[O-])cc1)c1ccc(C)cc1C,-8.2,-5.8,i,-41.1,-24.6,0.7,.,.
Cc1cc2c(cc1C)N(CC(=O)N1CCCC1)C(=O)CC(c1ccccc1)=N2,-0.8,2.2,i,3.1,0.8,-1.0,i,0.0
Cc1ccc(S(=O)(=O)Nc2cccc(C(=O)NCc3cccnc3)c2)cc1F,-5.4,-2.4,i,10.8,2.2,1.2,i,0.0
Cc1nc(C(=O)Nc2cccc(Cl)c2)nn1-c1cc(OC(C)C)c(Cl)cc1Cl,2.5,-5.3,+,4.2,-2.9,-3.6,i,0.0
COc1ccc(OC)c(NC(=O)CNC(=O)c2ccc([N+](=O)[O-])cc2)c1,-3.5,2.0,i,1.4,-0.1,0.8,i,0.0
COc1cc(O)oc1C=Nc1ccccc1,-0.1,-2.5,+,-10.0,-0.1,2.8,i,0.3
